Type in all cases: functional
A short description of test [1]: Antioxidant activity assessed as DPPH reducing activity. The essentials: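 DPPH radical (0.025 g/L in MeOH, prepared daily) mixed with sample in MeOH, maximum concentration 200 µg/mL; vehicle control. Absorbance read at 515 nm after 10 min. Remaining DPPH calculated from a calibration curve. α-Tocopherol served as positive control. Run in triplicate; EC50 obtained by the Litchfield and Wilcoxon method.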

The next test deals with Candida albicans. Briefly: Antifungal activity against Candida albicans ATCC 10231 after 24 hrs by broth microdilution assay. The essentials: (§1)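 ATCC strain in 96-well broth microdilution, run in duplicate following NCCLS guidance. Samples were dissolved in DMSO, then diluted in Triptone as serial dilutions: final 16 to 0.031 mg/mL for extracts, 2 to 0.0078 mg/mL for the pure compound. Inoculum suspension was 10^5 CFU/mL. Growth-control and DMSO blank wells were included. Plates were incubated 24 h at 37 °C. MIC is the lowest concentration inhibiting visible growth.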

The test system of the next test is Bacillus spizizenii. In words: Antibacterial activity against Bacillus subtilis subsp. […] after 24 hrs by broth microdilution assay. In outline: as §1
Another test has as its system Aspergillus niger. Briefly: Antifungal activity against Aspergillus niger ATCC 16404 after 24 hrs by broth microdilution assay. As to conditions: ATCC 16404, 24 h. In outline:
(§2)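 Broth microdilution in Triptone, in duplicate, per NCCLS. Samples dissolved in DMSO, then diluted in Triptone; final concentrations 2 to 0.0078 mg/mL for the pure compound and 16 to 0.031 mg/mL for extracts. Inoculum 10^5 CFU/mL. Incubation 24 h at 37 °C, read visually from below. MIC taken as the lowest concentration inhibiting growth. Controls: growth without sample, and DMSO blank.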

The next test relates to Staphylococcus aureus. Briefly: Antibacterial activity against Staphylococcus aureus ATCC 6538 after 24 hrs by broth microdilution assay. In outline:
as §2

The subject of another test is Pseudomonas aeruginosa. Briefly: Antibacterial activity against Pseudomonas aeruginosa ATCC 9027 after 24 hrs by broth microdilution assay. In outline:
as §2

The subject of test [2] is Staphylococcus epidermidis. Briefly: Antibacterial activity against Staphylococcus epidermidis ATCC 12228 after 24 hrs by broth microdilution assay. The essentials:
as §2

A further test relates to Escherichia coli. Briefly: Antibacterial activity against Escherichia coli ATCC 8739 after 24 hrs by broth microdilution assay. The essentials:
as §2

Converted amounts (≈) assume the structure as drawn. Where only a bound is given, the exact number is not on record here.

On to `Cc1c(C)c2c(c(C)c1O)CC[C@@](C)(CCC[C@H](C)CCC[C@H](C)CCCC(C)C)O2` [ALPHA-TOCOPHEROL], for which the concentration for a half-maximal effect (EC50) in test [1] was 10.1 µg/mL (≈ 23.4 µM).

`O=C(/C=C/c1ccc(O)c(O)c1)O[C@H](Cc1ccc(O)c(O)c1)C(=O)O` [ROSMARINIC ACID]: the MIC in the test on Candida albicans (ATCC 10231, 24 h) is > 2000 µg/mL; against Aspergillus niger, > 2000 µg/mL; with Staphylococcus aureus (ATCC 6538, 24 h), 120 µg/mL (≈ 333 µM); in the test on Pseudomonas aeruginosa (ATCC 9027, 24 h), > 2000 µg/mL; in test [2] (ATCC 12228, 24 h), 120 µg/mL (≈ 333 µM); with Escherichia coli (ATCC 8739, 24 h) it was > 2000 µg/mL. For the same compound, the MBC came out at 120 µg/mL (≈ 333 µM) against Bacillus spizizenii (ATCC 6633, 24 h, in the assay text read “ATCC 6633” for “ATCC 9027”); 120 µg/mL (≈ 333 µM) against Staphylococcus aureus (ATCC 6538, 48 h, in the assay text read “48 hrs” for “24 hrs”); 120 µg/mL (≈ 333 µM) in test [2] (ATCC 12228, 48 h, in the assay text read “48 hrs” for “24 hrs”). In addition, the EC50 in test [1] was determined as 3.1 µg/mL (≈ 8.6 µM).

Consider GENTAMICIN, for which the MIC was found to be 1 µg/mL in the test on Bacillus spizizenii; 1 µg/mL with Staphylococcus aureus; 4 µg/mL against Pseudomonas aeruginosa; 1 µg/mL in test [2]; 4 µg/mL against Escherichia coli.

Turning to NYSTATIN, the MIC in the test on Candida albicans came out at 1 µg/mL.
